Test results taken from ChEMBL document CHEMBL3286331, “Design, synthesis and evaluation of novel quinazoline-2,4-dione derivatives as chitin synthase inhibitors and antifungal agents” (Bioorg Med Chem, 2014).
pIC50: −log10 of the molar value. Values after ≈ are worked out from the molar mass of the structure shown.

Key:
Candida albicans = assay: Antifungal activity against Candida albicans ATCC 76615 after 48 hrs by disc diffusion method; format: functional; settings: ATCC 76615, 48 h
Summary of the method: (§1)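 Disc diffusion on modified Sabouraud-chloramphenicol agar (1% peptone, 2% glucose, […]), compounds as sterile-water stocks; fluconazole and polyoxin B positive controls; MIC (mg/L) recorded after 48 h at 37 °C.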

Cryptococcus neoformans = assay: Antifungal activity against Cryptococcus neoformans after 48 hrs by disc diffusion method; format: functional; summary of the method: as §1
Aspergillus flavus [1] = assay: Antifungal activity against Aspergillus flavus after 48 hrs by disc diffusion method; format: functional; summary of the method: as §1
Staphylococcus aureus [2] = assay: Antibacterial activity against Staphylococcus aureus ATCC 25923 after overnight incubation by disc diffusion method; format: functional
Summary of the method: (§2)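 Agar disc diffusion on beef extract–peptone medium (1% peptone, 0.3% beef extract, 0.5% NaCl, […]), compounds dissolved in sterile water; streptomycin sulfate positive control; plates incubated overnight at 37 °C, then MIC recorded (mg/L).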

Bacillus spizizenii = assay: Antibacterial activity against Bacillus subtilis ATCC 6633 after overnight incubation by disc diffusion method; format: functional; summary of the method: as §2
Staphylococcus aureus [3] = assay: Antibacterial activity against methicillin-resistant Staphylococcus aureus N315 after overnight incubation by disc diffusion method; format: functional
Summary of the method: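 Disc diffusion on beef extract-peptone agar (1% peptone, 0.3% beef extract, 0.5% NaCl, […]); compounds dissolved in sterile water; streptomycin sulfate positive control; plates incubated overnight at 37 °C, then MIC (mg/L) recorded.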

Bacillus = assay: Antibacterial activity against Bacillus proteus after overnight incubation by disc diffusion method; format: functional; summary of the method: as §2
Escherichia coli = assay: Antibacterial activity against Escherichia coli JM 109 after overnight incubation by disc diffusion method; format: functional; summary of the method: as §2
Pseudomonas aeruginosa = assay: Antibacterial activity against Pseudomonas aeruginosa CR56 after overnight incubation by disc diffusion method; format: functional; summary of the method: as §2
[4] = Inhibition of Saccharomyces cerevisiae CGMCC 2.145 chitin synthase assessed as UDP-GlcNAc conversion to chitin after 45 mins by ELISA
Summary of the method: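 Enzyme prepared from S. cerevisiae cells sonicated at 4 °C in 50 mM Tris–HCl pH 7.0 with protease inhibitors and PMSF; 55,000 g membrane pellet used. Wells hold UDP-GlcNAc plus 320 mM GlcNAc, compound in Tris buffer (final DMSO below 3%), 45 min at 37 °C. Chitin detected with HRP–wheat germ agglutinin, TMB read at 450 nm against a chitin standard curve; IC50 derived.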

Aspergillus flavus [5] = assay: Ratio of polyoxin B MIC to compound MIC for Aspergillus flavus; format: functional
Aspergillus flavus [6] = assay: Ratio of fluconazole MIC to compound MIC for Aspergillus flavus; format: functional

Row | Compound | MIC (Candida albicans) [µg/mL] | MIC (Cryptococcus neoformans) [µg/mL] | MIC (Aspergillus flavus [1]) [µg/mL] | MIC (Staphylococcus aureus [2]) [µg/mL] | MIC (Bacillus spizizenii) [µg/mL] | MIC (Staphylococcus aureus [3]) [µg/mL] | MIC (Bacillus) [µg/mL] | MIC (Escherichia coli) [µg/mL] | MIC (Pseudomonas aeruginosa) [µg/mL] | pIC50 [4] | Ratio (Aspergillus flavus [5]) | Ratio (Aspergillus flavus [6])
1 | CCCN(CCC)C(=O)CN(C)CC(O)Cn1c(=O)c2ccccc2n(C)c1=O.Cl (centres undefined) | > 512 | 16 | 32 | ≥ 512 | ≥ 512 | ≥ 512 | ≥ 512 | ≥ 512 | ≥ 512 | 3.41 | – | –
2 | COc1ccc(NC(=O)CN(C)CC(O)Cn2c(=O)c3ccccc3n(C)c2=O)cc1.Cl (centres undefined) | 16 | 128 | 16 | ≥ 512 | ≥ 512 | ≥ 512 | ≥ 512 | ≥ 512 | ≥ 512 | 3.74 | – | –
3 | CN(CC(=O)NCc1ccccc1)CC(O)Cn1c(=O)c2ccccc2n(C)c1=O.Cl (centres undefined) | 32 | 64 | 32 | ≥ 512 | ≥ 512 | ≥ 512 | ≥ 512 | ≥ 512 | ≥ 512 | 3.89 | – | –
4 | Cc1ccc(NC(=O)CN(C)CC(O)Cn2c(=O)c3ccccc3n(C)c2=O)cc1.Cl (centres undefined) | 32 | 2 | 32 | ≥ 512 | ≥ 512 | ≥ 512 | ≥ 512 | ≥ 512 | ≥ 512 | 4.10 | – | –
5 | CN(CC(=O)Nc1ccccc1Cl)CC(O)Cn1c(=O)c2ccccc2n(C)c1=O.Cl (centres undefined) | 64 | 2 | 32 | ≥ 512 | ≥ 512 | ≥ 512 | ≥ 512 | ≥ 512 | ≥ 512 | 3.59 | – | –
6 | CN(CC(=O)Nc1ccc(Cl)cc1)CC(O)Cn1c(=O)c2ccccc2n(C)c1=O.Cl (centres undefined) | 16 | 2 | 128 | ≥ 512 | ≥ 512 | ≥ 512 | ≥ 512 | ≥ 512 | ≥ 512 | 3.80 | – | –
7 | CN(CC(=O)Nc1ccc(C(F)(F)F)cc1)CC(O)Cn1c(=O)c2ccccc2n(C)c1=O.Cl (centres undefined) | 32 | 32 | 8 | ≥ 512 | ≥ 512 | ≥ 512 | ≥ 512 | ≥ 512 | ≥ 512 | 3.96 | – | –
8 | CN(CC(=O)Nc1ccccc1[N+](=O)[O-])CC(O)Cn1c(=O)c2ccccc2n(C)c1=O.Cl (centres undefined) | > 512 | 32 | 64 | ≥ 512 | ≥ 512 | ≥ 512 | ≥ 512 | ≥ 512 | ≥ 512 | 3.68 | – | –
9 | CN(CC(=O)NCc1ccc(Cl)cc1)CC(O)Cn1c(=O)c2ccccc2n(C)c1=O.Cl (centres undefined) | 32 | 64 | 64 | ≥ 512 | ≥ 512 | ≥ 512 | ≥ 512 | ≥ 512 | ≥ 512 | < 3.12 | – | –
10 | CN(CC(=O)NC(C)(C)C)CC(O)Cn1c(=O)c2ccccc2n(C)c1=O.Cl (centres undefined) | > 512 | 128 | 64 | ≥ 512 | ≥ 512 | ≥ 512 | ≥ 512 | ≥ 512 | ≥ 512 | 3.85 | – | –
11 | COC(=O)c1ccccc1NC(=O)CN(C)CC(O)Cn1c(=O)c2ccccc2n(C)c1=O.Cl (centres undefined) | 32 | 2 | 4 | ≥ 512 | ≥ 512 | ≥ 512 | ≥ 512 | ≥ 512 | ≥ 512 | 3.77 | 8 | 16
12 | CN(CC(=O)Nc1ccccc1)CC(O)Cn1c(=O)c2ccccc2n(C)c1=O.Cl (centres undefined) | 32 | 64 | > 512 | ≥ 512 | ≥ 512 | ≥ 512 | ≥ 512 | ≥ 512 | ≥ 512 | < 3.12 | – | –
13 | CN(CC(=O)Nc1ccc([N+](=O)[O-])cc1)CC(O)Cn1c(=O)c2ccccc2n(C)c1=O.Cl (centres undefined) | > 512 | 64 | 64 | ≥ 512 | ≥ 512 | ≥ 512 | ≥ 512 | ≥ 512 | ≥ 512 | < 3.12 | – | –
14 | CN(CC(=O)N(C)c1ccccc1)CC(O)Cn1c(=O)c2ccccc2n(C)c1=O.Cl (centres undefined) | 64 | 8 | 256 | ≥ 512 | ≥ 512 | ≥ 512 | ≥ 512 | ≥ 512 | ≥ 512 | 3.49 | – | –
15 | CCN(CC)C(=O)CN(C)CC(O)Cn1c(=O)c2ccccc2n(C)c1=O.Cl (centres undefined) | 64 | 16 | 8 | ≥ 512 | ≥ 512 | ≥ 512 | ≥ 512 | ≥ 512 | ≥ 512 | 3.47 | – | –
16 | CN(CC(=O)N1CCCCC1)CC(O)Cn1c(=O)c2ccccc2n(C)c1=O.Cl (centres undefined) | 32 | 512 | – | ≥ 512 | ≥ 512 | ≥ 512 | ≥ 512 | ≥ 512 | ≥ 512 | < 3.12 | – | –
17 | OC(Cn1cncn1)(Cn1cncn1)c1ccc(F)cc1F [FLUCONAZOLE] | 32 (≈ 104 µM) | 2 (≈ 6.53 µM) | 64 (≈ 209 µM) | – | – | – | – | – | – | – | – | –
18 | NC(=O)OC[C@H](O)[C@@H](O)[C@H](N)C(=O)N[C@H](C(=O)O)[C@H]1O[C@@H](n2cc(CO)c(=O)[nH]c2=O)[C@H](O)[C@@H]1O [POLYOXIN B] | 16 (≈ 31.5 µM) | 4 (≈ 7.88 µM) | 32 (≈ 63.1 µM) | – | – | – | – | – | – | 3.74 | – | –
19 | CN[C@@H]1[C@H](O[C@H]2[C@H](O[C@H]3[C@H](O)[C@@H](O)[C@H](N=C(N)N)[C@@H](O)[C@@H]3N=C(N)N)O[C@@H](C)[C@]2(O)C=O)O[C@@H](CO)[C@H](O)[C@H]1O.CN[C@@H]1[C@H](O[C@H]2[C@H](O[C@H]3[C@H](O)[C@@H](O)[C@H](N=C(N)N)[C@@H](O)[C@@H]3N=C(N)N)O[C@@H](C)[C@]2(O)C=O)O[C@@H](CO)[C@H](O)[C@H]1O.O=S(=O)(O)O.O=S(=O)(O)O.O=S(=O)(O)O [STREPTOMYCIN SULFATE] | – | – | – | 64 | 64 | 64 | 64 | 64 | 64 | – | – | –
